This note sets out measurements from ChEMBL document CHEMBL6087468, “TKK130 is a 3-Hydroxy-Propanamidine (HPA) with Potent Antimalarial In Vivo Activity and a High Barrier to Resistance” (J Med Chem, 2025).

Series [1] can be described thus: Plasma protein binding in plasma (unknown origin) at 25 ng/ml measured after 24 hrs by standard equilibrium dialysis assay. Format: ADME, cell-free. As to conditions: read-out: PPB (converted). In outline:
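Standard equilibrium dialysis (6 kDa regenerated cellulose membrane): donor plasma spiked at 25 ng/mL, acceptor 0.9% saline, 24 h at 37 °C. Acetonitrile precipitation of plasma, methanol added to acceptor; LC–MS/MS with calibration curves in each medium; fraction bound corrected for volume shift; triplicate; itraconazole reference.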
(In equilibrium dialysis free small molecules cross a membrane that holds back macromolecules.)

Series [2] can be described thus: Plasma protein binding in plasma (unknown origin) at 25 ng/ml measured after 24 hrs by dilution method. It is filed as ADME, cell-free. In outline: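 Equilibrium dialysis with donor plasma diluted 1:10 or 1:20 in 0.9% saline, spiked at 25 ng/mL, against 0.9% saline acceptor for 24 h at 37 °C. Concentrations by LC–MS/MS against diluted-plasma calibration curves; unbound fraction (acceptor/donor) back-calculated to undiluted plasma; triplicate; itraconazole reference.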

The test system of series [3] is Plasmodium berghei. Briefly: In vivo antiplasmodial activity against Plasmodium berghei infected mouse model assessed as parasitemia suppression in blood at 30 mg/kg, po treated 4 times measured at 96 hrs post infection by fluorescence-activated cell sorting (FACS) analysis. It is filed as functional.
Series [4] concerns Plasmodium berghei. Description: In vivo antiplasmodial activity against Plasmodium berghei infected mouse model assessed as mean survival time at 30 mg/kg, po treated 4 times measured at 96 hrs post infection by fluorescence-activated cell sorting (FACS) analysis (reference value: 4 days). Format: functional.
The test system of series [5] is Plasmodium berghei. Briefly: In vivo antiplasmodial activity against Plasmodium berghei infected mouse model assessed as curation rate at 30 mg/kg, po treated 4 times measured at 96 hrs post infection by fluorescence-activated cell sorting (FACS) analysis. It is filed as functional.
In series [6] the test system is Plasmodium falciparum. Briefly: Antimalarial activity against chloroquine, sulfadoxine, and pyrimethamine-resistant Plasmodium falciparum Dd2 infected in erythrocyte assessed as reduction in number of viable parasites at 10 times IC50 concentration treated for 72 hrs followed by allowed to recover in drug-free medium for 28 days by HRP2-ELISA analysis. It is filed as functional, organism-based.

In series [7] the test system is Hemozoin. Briefly: Inhibition of beta-hematin formation assessed as formation of bis-pyridyl heme complex incubated for 4 to 5 hrs by Nonidet-40 based plate reader assay.
Series [8] is described as follows: Metabolic stability in human liver microsomes assessed as intrinsic clearance at 50 ug/ml measured up to 60 mins. It is filed as ADME, Microsome. As to conditions: dose 50 µg/ml; for microsomal CLint at 50 ug/ml: liver microsomes, read-out: CLH. In outline:
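Pooled human liver microsomes (150 donors) in 0.1 M potassium phosphate buffer pH 7.4, cosolvent method, analyte at 1 μM final; reactions stopped with ice-cold acetonitrile at 0, 15, 30, 45, 60 min; LC–MS/MS. Clint from ke (negative slope of ln peak-area ratio vs time) via t1/2 = ln2/ke; triplicate; no-cofactor negative control and blank run.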
(In general: Liver microsomes are vesicles of endoplasmic reticulum, rich in cytochrome P450 enzymes.)

In series [9] the test system is Plasmodium knowlesi. Description: Antiplasmodial activity against Plasmodium Knowlesi inhibition of parasite growth measured after 48 hrs incubation by Sybr-green assay. It is filed as functional, organism-based.
Series [10] can be described thus: Cytotoxicity against human HeLa cells assessed as cell viability measured after 24 hrs by neutral red assay. Format: toxicity, cell-based.
A short description of series [11]: Cytotoxicity against human HEK293 cells assessed as cell viability measured after 24 hrs by neutral red assay. It is filed as toxicity, cell-based.
The test system of series [12] is Plasmodium falciparum. Briefly: Antimalarial activity against multidrug-resistant Plasmodium falciparum Dd2 harboring pfcrt, pfmdr1, pfdhfr, pfdhps mutated loci assessed as inhibition of parasite growth incubated for 48 hrs by [3H]hypoxanthine incorporation assay. Format: functional, organism-based.
Series [13] deals with Plasmodium falciparum. Briefly: Antimalarial activity against multidrug-resistant Plasmodium falciparum TM90C2b harboring pfcrt, pfmdr1, pfdhfr, pfdhps and pfcytb-Q0 mutated loci assessed as inhibition of parasite growth incubated for 48 hrs by [3H]hypoxanthine incorporation assay. Format: functional, organism-based.
Series [14] concerns Plasmodium falciparum. Briefly: Antimalarial activity against multidrug-resistant Plasmodium falciparum RF12 (PH-1263-C) harboring pfcrt, pfmdr1, pfdhfr, pfdhps and pfK13 plasmepsin II mutated loci assessed as inhibition of parasite growth incubated for 48 hrs by [3H]hypoxanthine incorporation assay. It is filed as functional, organism-based.
The subject of series [15] is Plasmodium falciparum. Briefly: Antimalarial activity against chloroquine-sensitive Plasmodium falciparum 3D7 infected in erythrocytes measured after 3 days by HRP2-ELISA analysis. Format: functional, organism-based. As to conditions: 3D7, Erythrocyte, 72 h. On the technique in general: ELISA stands for enzyme-linked immunosorbent assay.
The subject of series [16] is Plasmodium falciparum. Briefly: Antimalarial activity against chloroquine, sulfadoxine, and pyrimethamine-resistant Plasmodium falciparum Dd2 infected in erythrocytes measured after 3 days by HRP2-ELISA analysis. It is filed as functional, organism-based. As to conditions: Dd2, Erythrocyte, 72 h.
Series [17] relates to Plasmodium falciparum. Briefly: Antimalarial activity against Plasmodium falciparum K1 infected in human erythrocytes assessed as inhibition of parasite growth measured after 48 hrs incubation by [3H]hypoxanthine incorporation assay. Format: functional, organism-based. As to conditions: K1, Erythrocyte.
Series [18] concerns Plasmodium falciparum. Description: Antimalarial activity against Plasmodium falciparum NF54 infected in human erythrocytes assessed as inhibition of parasite growth measured after 48 hrs incubation by [3H]hypoxanthine incorporation assay. It is filed as functional, organism-based. As to conditions: NF54, Erythrocyte.
Series [19] in a line: Cytotoxicity against human HepG2 cells assessed as cell viability measured after 24 hrs by neutral red assay. Format: toxicity, cell-based.
Series [20] deals with Plasmodium falciparum. Briefly: Antimalarial activity against chloroquine, sulfadoxine, and pyrimethamine-resistant Plasmodium falciparum Dd2 infected in erythrocyte assessed as reduction in number of viable parasites at 10 times IC50 concentration treated for 24 hrs followed by allowed to recover in drug-free medium for 28 days by HRP2-ELISA analysis. It is filed as functional, organism-based.

For series [21], the system named is Plasmodium falciparum. Description: Antimalarial activity against chloroquine, sulfadoxine, and pyrimethamine-resistant Plasmodium falciparum Dd2 infected in erythrocyte assessed as reduction in number of viable parasites at 10 times IC50 concentration treated for 120 hrs followed by allowed to recover in drug-free medium for 28 days by HRP2-ELISA analysis. Format: functional, organism-based.

Series [22] deals with Plasmodium berghei. Description: In vivo antiplasmodial activity against Plasmodium berghei infected mouse model assessed as parasitemia suppression in blood at 50 mg/kg, po treated 4 times measured at 96 hrs post infection by fluorescence-activated cell sorting (FACS) analysis. Format: functional.
The subject of series [23] is Plasmodium berghei. Briefly: In vivo antiplasmodial activity against Plasmodium berghei infected mouse model assessed as parasitemia suppression in blood at 10 mg/kg, po treated 4 times measured at 96 hrs post infection by fluorescence-activated cell sorting (FACS) analysis. It is filed as functional.
The subject of series [24] is Plasmodium berghei. Description: In vivo antiplasmodial activity against Plasmodium berghei infected mouse model assessed as parasitemia suppression in blood at 3 mg/kg, po treated 4 times measured at 96 hrs post infection by fluorescence-activated cell sorting (FACS) analysis. It is filed as functional.
The test system of series [25] is Plasmodium berghei. Briefly: In vivo antiplasmodial activity against Plasmodium berghei infected mouse model assessed as mean survival time at 50 mg/kg, po treated 4 times measured at 96 hrs post infection by fluorescence-activated cell sorting (FACS) analysis (reference value: 4 days). Format: functional.
The test system of series [26] is Plasmodium berghei. Description: In vivo antiplasmodial activity against Plasmodium berghei infected mouse model assessed as mean survival time at 10 mg/kg, po treated 4 times measured at 96 hrs post infection by fluorescence-activated cell sorting (FACS) analysis (reference value: 4 days). It is filed as functional.
Series [27] relates to Plasmodium berghei. Description: In vivo antiplasmodial activity against Plasmodium berghei infected mouse model assessed as curation rate at 10 mg/kg, po treated 4 times measured at 96 hrs post infection by fluorescence-activated cell sorting (FACS) analysis. Format: functional.
Series [28] is described as follows: Selectivity index, ratio of IC50 for antimalarial activity against Plasmodium falciparum 3D7 to IC50 for cytotoxicity against human HeLa cells. As to conditions: HeLa cells and Plasmodium falciparum 3D7.
Series [29] in a line: Selectivity index, ratio of IC50 for antimalarial activity against Plasmodium falciparum 3D7 to IC50 for cytotoxicity against human HepG2 cells. As to conditions: HepG2 cells and Plasmodium falciparum 3D7.
Series [30] can be described thus: Selectivity index, ratio of IC50 for antimalarial activity against Plasmodium falciparum 3D7 to IC50 for cytotoxicity against human HEK293 cells. As to conditions: HEK293 cells and Plasmodium falciparum 3D7.
The test system of series [31] is Plasmodium falciparum. Description: Induction of resistance development in Plasmodium falciparum Dd2 Pol delta at 2 x 10^7 initial inoculum per flask by single-step selection assay. Format: functional, organism-based.
Series [32] relates to Plasmodium falciparum. Briefly: Induction of resistance development in Plasmodium falciparum Dd2 Pol delta at 2 x 10^7 initial inoculum per flask measured on day 16 by single-step selection assay. It is filed as functional, organism-based.
Series [33] concerns Plasmodium falciparum. Description: Induction of resistance development in Plasmodium falciparum Dd2 Pol delta at 2 x 10^7 initial inoculum per flask measured by growth inhibition assay. It is filed as functional, organism-based. In outline:
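Recrudescent Dd2-Polδ parasites from DSM265 selection, compared with the parent line in the growth inhibition assay to measure the IC50 shift.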

Activity calls are given as the source filed them. The rule behind the calls is not given here.

Take `CCC(C)n1ncn(-c2ccc(N3CCN(c4ccc(OCC5COC(Cn6cncn6)(c6ccc(Cl)cc6Cl)O5)cc4)CC3)cc2)c1=O` (stereo unspecified) [ITRACONAZOLE]: the fraction unbound at 24 h, 25 ng/ml in series [1] was 0.016; in series [2] it was 0.004.

As to `C[C@@H]1CC[C@H]2[C@@H](C)C(=O)O[C@@H]3O[C@@]4(C)CC[C@@H]1[C@]32OO4` [ARTEMISININ], the results for the Activity in [3] and in series [5] were 99% and 0%, respectively. Moreover, in series [4], the MSD is 9 days.

As for `CCc1nc(N)nc(N)c1-c1ccc(Cl)cc1`, the Activity entry in series [6] was “Active; Compound Exhibited Slower Acting”.

A word on the IC50: it is the point on the concentration scale where inhibition reaches its midpoint. With `CCCCN(CCCC)CCC(O)c1cc2c(Cl)cc(Cl)cc2c2cc(C(F)(F)F)ccc12` (stereo unspecified) [HALOFANTRINE], the IC50 in series [7] was 13.4 µM. Also, the microsomal CLint at 50 ug/ml in series [8] amounted to 26.9 µL/min/mg.

As for `CCN(CC)CCCC(C)Nc1ccnc2cc(Cl)ccc12` (stereo unspecified) [CHLOROQUINE], the 50% inhibitory concentration (IC50) came to 0.016 µM in series [9], 0.015 µM in series [12], 0.013 µM in series [13] and 0.004 µM in [14]. Further, the IC50 at 24 h in [10] and in [11] was above 1000 µM each time. In series [8], the microsomal CLint at 50 ug/ml is below 7 µL/min/mg. Moreover, the Activity is given as 99.9% in series [3] and 0% in series [5]. For the same compound, the MSD in series [4] came to 21 days.

As to `COc1ccc(/N=C(\N)CC(O)c2cc3c(F)cc(F)cc3c3cc(C(F)(F)F)ccc23)cc1` (stereo unspecified), the IC50 in series [15] is 0.005 µM; in series [16], 0.012 µM; in [17], 0.006 µM; in series [18], 0.016 µM; in series [7] it was 8.4 µM. For the same compound, in series [19], the half-inhibitory concentration (IC50) at 24 h is 4.2 µM. Also, the Activity result in series [20] was “Active; Compound Exhibited Fast-Acting Than Dihydroartemisinin”; in series [3], 99.9%; in [22] it was 99.8%; in series [23], 99.9%; in series [24], 0%; in series [27] it was 0%. The outcome in [6] and in series [21] was Active. The CLint in series [8] (microsomes, 1 h) amounted to 13.6 µL/min/mg. Moreover, the figures for the MSD in series [4], in [25] and in series [26] were 28 days, 27 days and 17 days, respectively. In addition, the values for the selectivity ratio in series [28], in series [29] and in series [30] were 9220, 860 and 7360, respectively.

`CCCCN(CCCC)CC(O)c1cc(Cl)cc2c1-c1ccc(Cl)cc1/C2=C/c1ccc(Cl)cc1` (stereo unspecified) [LUMEFANTRINE]: the IC50 was determined as 0.006 µM in series [15], 0.002 µM in series [16], 0.001 µM in [17] and 0.005 µM in series [18]. In addition, the 50% inhibitory concentration (IC50) at 24 h in series [19] is above 20 µM. Also, the Activity in series [3] is 99.8%. Moreover, the MSD in series [4] was above 30 days. In [29], the selectivity ratio is above 20.

For `O=C1C(O)=C([C@H]2CC[C@H](c3ccc(Cl)cc3)CC2)C(=O)c2ccccc21`, in [21], the Activity entry is reported as “Active; Compound Exhibited Slower Acting”.

For the compound `Cc1cc(Nc2ccc(S(F)(F)(F)(F)F)cc2)n2nc(C(C)(F)F)nc2n1` [DSM-265], the values for the IC50 in [31] and in series [33] were 0.0102 µM and 0.232 µM, respectively. In addition, the Activity result in series [32] was “Not active; Recrudescence Of Parasite Observed”.
